Key:
Type in all cases: functional
[1] = tested on: HOP-62; assay: Growth inhibition of human HOP-62 cells assessed as cell growth at 1 uM incubated for 48 hrs by sulforhodamine B assay relative to control; details: read-out: Activity
[2] = tested on: NCI-H460; assay: Growth inhibition of human NCI-H460 cells assessed as cell growth at 1 uM incubated for 48 hrs by sulforhodamine B assay relative to control; details: read-out: Activity
[3] = tested on: UO-31; assay: Growth inhibition of human UO-31 cells assessed as cell growth at 0.01 uM incubated for 48 hrs by sulforhodamine B assay relative to control; details: read-out: Activity
[4] = tested on: HCC 2998; assay: Growth inhibition of human HCC 2998 cells assessed as cell growth at 100 uM incubated for 48 hrs by sulforhodamine B assay relative to control; details: read-out: Activity
Procedure, shortened: (§1)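 NCI Developmental Therapeutics Program NCI60 panel. Compounds that were active in the 10 µM one-dose screen went on to dose–response testing. Growth at each concentration is expressed relative to untreated control (100%). GI50 (concentration giving 50% of maximal inhibition of proliferation) and TGI (concentration giving total growth inhibition) were derived from the curves.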

[5] = tested on: OVCAR-8; assay: Growth inhibition of human OVCAR-8 cells assessed as cell growth at 0.1 uM incubated for 48 hrs by sulforhodamine B assay relative to control; details: read-out: Activity
[6] = tested on: COLO 205; assay: Growth inhibition of human COLO 205 cells assessed as cell growth at 1 uM incubated for 48 hrs by sulforhodamine B assay relative to control; details: read-out: Activity; procedure, shortened: as §1
[7] = tested on: LOX IMVI; assay: Growth inhibition of human LOX IMVI cells assessed as cell growth at 0.1 uM incubated for 48 hrs by sulforhodamine B assay relative to control; details: read-out: Activity
[8] = tested on: MCF7; assay: Growth inhibition of human MCF7 cells assessed as cell growth at 1 uM incubated for 48 hrs by sulforhodamine B assay relative to control; details: read-out: Activity
[9] = tested on: PC-3; assay: Growth inhibition of human PC-3 cells assessed as cell growth at 0.1 uM incubated for 48 hrs by sulforhodamine B assay relative to control; details: read-out: Activity
[10] = tested on: MDA-MB-468; assay: Growth inhibition of human MDA-MB-468 cells assessed as cell growth at 0.01 uM incubated for 48 hrs by sulforhodamine B assay relative to control; details: read-out: Activity
[11] = tested on: A549; assay: Growth inhibition of human A549/ATCC cells assessed as cell growth at 0.01 uM incubated for 48 hrs by sulforhodamine B assay relative to control; details: read-out: Activity; procedure, shortened: as §1
[12] = tested on: A498; assay: Growth inhibition of human A498 cells incubated for 48 hrs by sulforhodamine B assay; procedure, shortened: as §1
[13] = tested on: U-251; assay: Growth inhibition of human U-251 cells assessed as cell growth at 100 uM incubated for 48 hrs by sulforhodamine B assay relative to control; details: read-out: Activity
[14] = tested on: NCI-H322M; assay: Growth inhibition of human NCI-H322M cells assessed as cell growth at 1 uM incubated for 48 hrs by sulforhodamine B assay relative to control; details: read-out: Activity
[15] = tested on: NCI-H322M; assay: Growth inhibition of human NCI-H322M cells assessed as cell growth at 100 uM incubated for 48 hrs by sulforhodamine B assay relative to control; details: read-out: Activity
[16] = tested on: MCF7; assay: Growth inhibition of human MCF7 cells incubated for 48 hrs by sulforhodamine B assay
Procedure, shortened: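 NCI60 panel at the NCI Developmental Therapeutics Program. Only compounds active in the 10 µM screen went to dose-response testing. GI50, the concentration giving 50% of maximal inhibition of proliferation, and TGI, the concentration giving total growth inhibition, were derived from the dose-response curves.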

[17] = tested on: SF-539; assay: Growth inhibition of human SF-539 cells incubated for 48 hrs by sulforhodamine B assay
Procedure, shortened: (§2)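 NCI DTP 60-line human tumour panel. Dose-response curves were run only for ligands active in the initial 10 µM screen. GI50 (concentration giving 50% of maximal inhibition of proliferation) and TGI (concentration giving total growth inhibition) were derived from these curves.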

[18] = tested on: MDA-MB-435; assay: Growth inhibition of human MDA-MB-435 cells assessed as cell growth at 100 uM incubated for 48 hrs by sulforhodamine B assay relative to control; details: read-out: Activity
[19] = tested on: SF-295; assay: Growth inhibition of human SF-295 cells incubated for 48 hrs by sulforhodamine B assay; procedure, shortened: as §2
[20] = tested on: A498; assay: Growth inhibition of human A498 cells assessed as cell growth at 0.01 uM incubated for 48 hrs by sulforhodamine B assay relative to control; details: read-out: Activity; procedure, shortened: as §1
[21] = tested on: RPMI-8226; assay: Growth inhibition of human RPMI-8226 cells assessed as cell growth at 0.01 uM incubated for 48 hrs by sulforhodamine B assay relative to control; details: read-out: Activity
[22] = tested on: MOLT-4; assay: Growth inhibition of human MOLT-4 cells assessed as cell growth at 0.1 uM incubated for 48 hrs by sulforhodamine B assay relative to control; details: read-out: Activity
[23] = tested on: UACC-257; assay: Growth inhibition of human UACC-257 cells assessed as cell growth at 0.01 uM incubated for 48 hrs by sulforhodamine B assay relative to control; details: read-out: Activity
[24] = tested on: RXF 393; assay: Growth inhibition of human RXF 393 cells assessed as cell growth at 0.01 uM incubated for 48 hrs by sulforhodamine B assay relative to control; details: read-out: Activity
[25] = tested on: SW-620; assay: Growth inhibition of human SW-620 cells incubated for 48 hrs by sulforhodamine B assay; procedure, shortened: as §2
[26] = tested on: Hs-578T; assay: Growth inhibition of human Hs-578T cells assessed as cell growth at 0.1 uM incubated for 48 hrs by sulforhodamine B assay relative to control; details: read-out: Activity
[27] = tested on: T47D; assay: Growth inhibition of human T47D cells assessed as cell growth at 0.1 uM incubated for 48 hrs by sulforhodamine B assay relative to control; details: read-out: Activity
[28] = tested on: RXF 393; assay: Growth inhibition of human RXF 393 cells assessed as cell growth at 0.1 uM incubated for 48 hrs by sulforhodamine B assay relative to control; details: read-out: Activity
[29] = tested on: SF-539; assay: Growth inhibition of human SF-539 cells assessed as cell growth at 100 uM incubated for 48 hrs by sulforhodamine B assay relative to control; details: read-out: Activity
[30] = tested on: M14; assay: Growth inhibition of human M14 cells assessed as cell growth at 0.1 uM incubated for 48 hrs by sulforhodamine B assay relative to control; details: read-out: Activity
[31] = read-out: LC50 (the source's name)

SMILES: CCc1cccc(C)c1NC(=O)c1sc2nc3c(cc2c1N)C(=O)CCC3
- growth at 1 µM [1]: 52%
- growth at 1 µM [2]: 9%
- growth at 0.01 µM [3]: 86%
- growth at 100 µM [4]: 10%
- growth at 0.1 µM [5]: 97%
- growth at 1 µM [6]: -19%
- growth at 0.1 µM [7]: 93%
- growth at 1 µM [8]: 18%
- growth at 0.1 µM [9]: 87%
- growth at 0.01 µM [10]: 91%
- growth at 0.01 µM [11]: 96%
- GI50 [12]: 0.178 µM
- TGI [12]: 0.665 µM
- CC50 [12, 31]: > 100 µM
- growth at 100 µM [13]: 4%
- growth at 1 µM [14]: 42%
- growth at 100 µM [15]: 21%
- GI50 [16]: 0.36 µM
- TGI [16]: ≥ 100 µM
- CC50 [16, 31]: > 100 µM
- GI50 [17]: 0.32 µM
- CC50 [17, 31]: > 100 µM
- growth at 100 µM [18]: -13%
- GI50 [19]: 0.276 µM
- LC50 (concentration killing 50% of cells) [19]: > 100 µM
- TGI [19]: > 100 µM
- growth at 0.01 µM [20]: 80%
- growth at 0.01 µM [21]: 101%
- growth at 0.1 µM [22]: 102%
- growth at 0.01 µM [23]: 93%
- growth at 0.01 µM [24]: 84%
- GI50 [25]: 0.359 µM
- LC50 (concentration killing 50% of cells) [25]: > 100 µM
- TGI [25]: > 100 µM
- growth at 0.1 µM [26]: 90%
- growth at 0.1 µM [27]: 91%
- growth at 0.1 µM [28]: 74%
- growth at 100 µM [29]: 2%
- growth at 0.1 µM [30]: 92%

— ChEMBL document CHEMBL4715736, “Identification of anticancer agents based on the thieno[2,3-b]pyridine and 1H-pyrazole molecular scaffolds” (2016)
